The source of these data is ChEMBL document CHEMBL4513216, “Probing the Open Global Health Chemical Diversity Library for Multistage-Active Starting Points for Next-Generation Antimalarials” (ACS Infect Dis, 2020).

A short description of the data set: Toxicity liver stage against HepG2, at 10uM. It is filed as cell-based. Set-up: test concentration 10 uM, cell line HepG2-A16-CD81EGFP. The settings on record: human, HepG2-A16-CD81EGFP cells; read-out: INHIBITION
In outline: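 Uninfected HepG2-A16-CD81EGFP cells, 3 × 10^3 per well, 1536-well, plated on prespotted compound at 10 μM final, parasite-free screening media added to match infected plates; puromycin 10 μM positive, DMSO 0.5% negative; run in parallel with 48 h PbLuc assay at 37 °C, 5% CO2; viability by CellTiter-Glo luminescence, normalized to controls.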
As for `Cc1cc2ncn(C(=O)N3CCOCC3)c2cc1C`, the cytotoxicity at 10 µM is -1.45%.

In the case of `CCN(c1ccsc1C(=O)N1CCCCC1)S(=O)(=O)c1ccccc1`, the cytotoxicity at 10 µM was determined as 9.78%.

Regarding `CCC(C)NC(=O)c1nnn(-c2ccc(Br)cc2)n1` (stereo unspecified), the cytotoxicity at 10 µM worked out at 5.81%.

Consider `O=C(O)CC(CC(=O)N(Cc1ccsc1)C1CC1)c1cccs1` (stereo unspecified), for which the cytotoxicity at 10 µM was determined as 7.8%.

For the compound `O=C(c1ccccn1)N1CCC(Oc2cccnc2)CC1`, the cytotoxicity at 10 µM is -3.59%.

On to `Cc1nsc(C(=O)NCCc2ccc(F)cc2)n1`, for which the cytotoxicity at 10 µM was -6.92%.

With `Cc1cnc(N2CC(C(=O)N3CCOCC3)C3(CCOCC3)C2)nc1` (stereo unspecified), the cytotoxicity at 10 µM is 4.47%.

Regarding `CN1CCN([C@@H]2CN(C(=O)c3ccsc3)[C@@H]3CCCO[C@H]23)CC1`, the cytotoxicity at 10 µM amounted to 6.74%.

`CCS(=O)(=O)N1CC[C@H]2[C@H]1CC(=O)N2Cc1csc(C)n1`: the cytotoxicity at 10 µM is -133%.

In the case of `COCC1COCCC12CCN(C(=O)COc1ccccc1)CC2` (stereo unspecified), the cytotoxicity at 10 µM was -1.69%.

On to `Cc1noc([C@@H]2CC[C@@H]3[C@@H](CCN3S(C)(=O)=O)O2)n1`, for which the cytotoxicity at 10 µM was -2.16%.

For `COc1ncccc1C(=O)N1CC[C@H]2C[C@H](c3noc(C)n3)O[C@@H]2C1`, the cytotoxicity at 10 µM was determined as 5.31%.

`O=S(=O)(NCC1CCN(c2cnccn2)CC1)c1c(F)cccc1F`: the cytotoxicity at 10 µM came out at 10.4%.

`COCc1c(C(=O)O)nnn1Cc1cccc(C(F)(F)F)c1`: the cytotoxicity at 10 µM was 2.17%.

For `O=C(Nc1cnn(Cc2ccc(F)cc2Cl)c1)C1CC1`, the cytotoxicity at 10 µM is -4.83%.

For `Cc1nc2[nH]cnc(Nc3cnn(C)c3)c-2n1`, the cytotoxicity at 10 µM came out at 5.59%.

`CN1CCN(C(=O)CCn2nnc3ccccc32)CC(C(N)=O)C1` (stereo unspecified): the cytotoxicity at 10 µM is 2.24%.

As for `O=C(NCCO)c1sc2ncccc2c1C1CN(C2CCCC2)CCO1` (stereo unspecified), the cytotoxicity at 10 µM was determined as 10.8%.

With `Cc1cc(C)nc(C2CCN(C3CCOCC3)C2)n1` (stereo unspecified), the cytotoxicity at 10 µM was found to be 0.469%.

For the compound `Cc1ccccc1OC1CCN(S(=O)(=O)c2c(C)n[nH]c2C)CC1`, the cytotoxicity at 10 µM is 0.0656%.

For `Cc1nc2c(c(Nc3ccccn3)n1)CN(S(C)(=O)=O)CC2`, the cytotoxicity at 10 µM amounted to 11.1%.

`CN1CCOC(c2cncc(CCC(=O)N(C)C)n2)C1` (stereo unspecified): the cytotoxicity at 10 µM was 0.55%.

For the compound `CC(=O)N1CCCC(Cc2cnc(-c3c(C)nn(C)c3C)cn2)C1` (stereo unspecified), the cytotoxicity at 10 µM is -1.37%.

Regarding `Cc1cc(C(=O)NCCc2c(C)nn(C)c2C)nc(N2CCCCC2)n1`, the cytotoxicity at 10 µM was -16%.

For `Cc1nc(CCC(N)=O)cc(C2CCNCC2)n1`, the cytotoxicity at 10 µM was -15.1%.

Consider `O=C(N[C@@H]1CN(Cc2cccc3[nH]ccc23)C[C@H]1O)c1cscn1`, for which the cytotoxicity at 10 µM is -2.86%.

For `Brc1csc(-c2noc(C3COCCO3)n2)c1` (stereo unspecified), the cytotoxicity at 10 µM is -1.92%.

For the compound `CCC(C)(C)C1CCCN1C(=O)c1coc(S(=O)(=O)NC)c1` (stereo unspecified), the cytotoxicity at 10 µM is -13.5%.

For the compound `Cc1ccc(C(C)NC(=O)Cc2c(C)nc3cc(=O)[nH]n3c2C)s1` (stereo unspecified), the cytotoxicity at 10 µM is -0.159%.

For `CN(C)CCN(Cc1ccc(Cl)cc1)C(=O)c1ccn(C)c(=O)c1`, the cytotoxicity at 10 µM was -5.22%.

As for `O=C(Cc1ccon1)N(CCC(F)(F)F)C1CCCC1`, the cytotoxicity at 10 µM was -9.36%.

For the compound `Cc1ccc(S(N)(=O)=O)cc1C(=O)NC1CCN(C2CC2)CC1`, the cytotoxicity at 10 µM worked out at 13.3%.

In the case of `COCCN(c1cc(C)nc2nc(C(F)(F)F)nn12)C1CCCC1`, the cytotoxicity at 10 µM is -0.0692%.

In the case of `CCc1cc(=O)[nH]c(-c2ccc(NC(C)COC)nc2)n1` (stereo unspecified), the cytotoxicity at 10 µM is -146%.

As for `Cc1cc(C)n(C2CN(Cc3nc4cc(Cl)ccc4n3C)C2)n1`, the cytotoxicity at 10 µM is -2.35%.

Regarding `Cn1c(CN2CCCC(N3CCCCCC3)C2)cc(=O)n(C)c1=O` (stereo unspecified), the cytotoxicity at 10 µM is -1.85%.

In the case of `CC(C)CN(C)S(=O)(=O)c1ccc(Cl)cc1C#N`, the cytotoxicity at 10 µM was -47.2%.

Regarding `O=C(NC1CCCOc2cc(Cl)ccc21)c1ccc(=O)[nH]n1` (stereo unspecified), the cytotoxicity at 10 µM turned out to be 1.5%.

On to `CC(NC(=O)CNc1cc2c(cc1Cl)OCCO2)c1ccco1` (stereo unspecified), for which the cytotoxicity at 10 µM is -1.31%.

In the case of `Cn1c(SCc2noc(C(C)(C)C)n2)nnc1C1CCS(=O)(=O)C1` (stereo unspecified), the cytotoxicity at 10 µM was found to be 8.32%.

For `COCCCC(=O)Nc1[nH]nc(-c2ccncc2)c1C`, the cytotoxicity at 10 µM was -0.158%.

As to `Cc1ccsc1C(Cc1ccccc1)NC(=O)CSCC(N)=O` (stereo unspecified), the cytotoxicity at 10 µM came to 8.13%.

With `COc1c(CNCc2ccccc2Cn2cccn2)c(C)nn1C`, the cytotoxicity at 10 µM amounted to 9.79%.

On to `CCn1cc(S(=O)(=O)NCC(OC)c2cccc(Cl)c2)cn1` (stereo unspecified), for which the cytotoxicity at 10 µM was 10.1%.

In the case of `CC(Nc1cccc2c1OCCO2)C(=O)Nc1ccc(Cl)cc1` (stereo unspecified), the cytotoxicity at 10 µM worked out at 2.84%.

Consider `COCc1nc2cc(NCc3ncc[nH]3)ccc2o1`, for which the cytotoxicity at 10 µM is -4.52%.

As to `Cc1cccc(NC(=O)[C@@H]2CCCN2Cc2nc(C)c(C)o2)n1`, the cytotoxicity at 10 µM is -4.34%.

As to `O=C(NCc1ccccc1CN1CCCC1)Nc1cccnc1`, the cytotoxicity at 10 µM worked out at 6.75%.

For the compound `COC(=O)NCC(=O)N1CCc2cc(Cl)cc(Cl)c2C1`, the cytotoxicity at 10 µM stood at 0.598%.

On to `O=C(NCC1(CO)CC1)NC(c1nccs1)C1CC1` (stereo unspecified), for which the cytotoxicity at 10 µM stood at 1.23%.

For `c1ccc(-c2nnc(CNCC3CCCN3c3cccnn3)o2)cc1` (stereo unspecified), the cytotoxicity at 10 µM was -10.5%.

As for `CNC(=O)CCNC(=O)c1ccccc1N1CCOCC1`, the cytotoxicity at 10 µM turned out to be 2.29%.

Consider `CCOc1ncccc1NC(=O)c1cccs1`, for which the cytotoxicity at 10 µM was found to be 0.932%.

Turning to `COc1ccc(F)cc1C[S+]([O-])CC(=O)NCC(C)C` (stereo unspecified), the cytotoxicity at 10 µM is -5.95%.

With `Cc1cc(C)cc(NC(=O)CC2CN(Cc3ccccc3)CCO2)c1` (stereo unspecified), the cytotoxicity at 10 µM is -8.46%.

Take `Cc1nc(C)n(C2CCCN(C(=O)CCn3ccnn3)C2)n1` (stereo unspecified): the cytotoxicity at 10 µM is -0.649%.

Turning to `O=C(Nc1ccccc1-c1cccs1)N1CCN(CC(F)F)CC1`, the cytotoxicity at 10 µM is -2.11%.

Turning to `CCn1c(C)cc(C(=O)NCc2cccc(S(=O)(=O)NC)c2)c1C`, the cytotoxicity at 10 µM is -6.43%.

Turning to `CNC(=O)CN(C(=O)c1cc(C(C)C)no1)c1cccc(F)c1`, the cytotoxicity at 10 µM stood at 9.77%.

With `COc1c(C)cnc(CN(C)C(=O)Nc2ccc3c(c2)CCO3)c1C`, the cytotoxicity at 10 µM was -0.921%.

As for `Cc1ccc(NC(=O)c2ncc(C(N)=O)cc2Cl)cc1F`, the cytotoxicity at 10 µM was -3.53%.

`Cn1c(SCC(=O)NC(C)(C#N)C2CC2)nc2ccccc21` (stereo unspecified): the cytotoxicity at 10 µM was -2.15%.

Consider `Cc1cnn(CCCNC2Cc3ccccc3C2)c1`, for which the cytotoxicity at 10 µM is 3.34%.

Turning to `COc1ccccc1C1(CNc2ncc(S(N)(=O)=O)s2)CC1`, the cytotoxicity at 10 µM was -3.6%.

For `CCc1noc(CN(C)C(=O)COc2cc(Cl)cc(Cl)c2)n1`, the cytotoxicity at 10 µM was -0.966%.

For the compound `O=C(CCn1c(=O)oc2ccccc21)NCC(O)c1ccccc1` (stereo unspecified), the cytotoxicity at 10 µM was -15.6%.

For the compound `Cc1nn(C)c(C)c1CCC(=O)Nc1cn(C)c(=O)n(C)c1=O`, the cytotoxicity at 10 µM came to 20.6%.

`Cc1noc(C)c1C(=O)N1C[C@@H]2C[C@@H](c3ccncn3)O[C@@H]2C1`: the cytotoxicity at 10 µM is -70%.

On to `CN(Cc1cccnc1)c1nc(-c2ccccn2)nc2c1CCNCC2`, for which the cytotoxicity at 10 µM worked out at 3.64%.

Turning to `COCCn1ccnc1C1CCN(c2cccc(C(=O)O)n2)CC1`, the cytotoxicity at 10 µM was -2.74%.

Turning to `CCN(CC)C(=O)[C@@H]1C[C@@H](N)CN1C(=O)c1cc2c([nH]c1=O)CCC2`, the cytotoxicity at 10 µM was -2.79%.

With `Cc1n[nH]c(C)c1C(N)C(=O)NCCc1csc(C(C)C)n1` (stereo unspecified), the cytotoxicity at 10 µM was -8.64%.

On to `Cc1cc(CNCC2(O)CCCN(CCCc3ccccc3)C2=O)n[nH]1` (stereo unspecified), for which the cytotoxicity at 10 µM is -2.4%.

Take `Cn1c(Cn2cccn2)nnc1C1CCN(Cc2ccccc2Cl)CC1`: the cytotoxicity at 10 µM is -0.4%.

For `COc1cccc(C2CCCN2C(=O)c2cc3c(nc2OC)CCC3)c1` (stereo unspecified), the cytotoxicity at 10 µM was -10.2%.

As to `O=C(c1ccc2c(c1)OCO2)N1C[C@@H](CN2CCCCC2)[C@@H](CO)C1`, the cytotoxicity at 10 µM was -4.06%.

Take `COc1cccc(-c2noc(-c3ccc(N4CC(N)C4)nc3)n2)c1OC`: the cytotoxicity at 10 µM was -4.8%.

For `CC(O)CN1CCc2onc(-c3ccccc3F)c2C1` (stereo unspecified), the cytotoxicity at 10 µM came to 0.963%.

In the case of `COc1cc(C2CC(=O)Nc3c2nc2n3CCCC2)cc(OC)c1O` (stereo unspecified), the cytotoxicity at 10 µM was -9.59%.

On to `O=C(N[C@H]1CN(c2ccncc2)C[C@@H]1C1CC1)C1CCOCC1`, for which the cytotoxicity at 10 µM is -11.8%.

Take `Cc1cc(N2CCCN(C(C(=O)O)c3cccc(C)c3F)CC2)ccn1` (stereo unspecified): the cytotoxicity at 10 µM is -2.11%.

In the case of `CCn1cnnc1C1CCN(C(=O)c2cc(C)n(CC)c2C)CC1`, the cytotoxicity at 10 µM was -6.08%.

Take `O=C(N1CCCC(n2cncn2)C1)C1(c2cccc(F)c2)CCC1` (stereo unspecified): the cytotoxicity at 10 µM turned out to be 0.322%.

For the compound `CCc1nnsc1C(=O)N1CCCC(n2nc(C)nc2C)C1` (stereo unspecified), the cytotoxicity at 10 µM came out at 4.63%.

Consider `CC(=O)N1CCCN(C(=O)NCCCn2cncn2)CC1`, for which the cytotoxicity at 10 µM was -10.1%.

With `CCOc1ccccc1C(CC(=O)Nc1ccccn1)NC(C)=O` (stereo unspecified), the cytotoxicity at 10 µM is -3.95%.

On to `O=C(c1cncc2ccccc12)N1CCC[C@@H]1CO`, for which the cytotoxicity at 10 µM came to 2.37%.

`Cc1nn(C)c(C)c1C1CCCN1C(=O)c1cc[nH]n1` (stereo unspecified): the cytotoxicity at 10 µM stood at 1.35%.

For the compound `CC(NC(=O)NCCCNS(C)(=O)=O)c1ccncc1` (stereo unspecified), the cytotoxicity at 10 µM is 1.08%.

Regarding `Cc1ncsc1C(=O)NCC1CCC2(CCNCC2)CO1` (stereo unspecified), the cytotoxicity at 10 µM was determined as 19.1%.

For the compound `CN1CCC(c2n[nH]c3ncccc23)C1` (stereo unspecified), the cytotoxicity at 10 µM was -20.1%.

For `Cn1cc(N2C(=O)CC[C@@H]3[C@H]2CCN3Cc2ccncc2)cn1`, the cytotoxicity at 10 µM was -8.85%.

In the case of `CN1CCN([C@@H]2CCN(CC3CCOC3)[C@H]2Cc2cnn(C)c2)CC1` (stereo partly specified), the cytotoxicity at 10 µM stood at 5.25%.

On to `Cc1ccc(CN2C[C@@H]3[C@@H](C(=O)N4CCCC4)CCS(=O)(=O)[C@@H]3C2)cc1`, for which the cytotoxicity at 10 µM amounted to 0.411%.

In the case of `C=C1C(C)(C)[C@@H]2CC[C@]1(C(=O)N1CCC(n3cc(CCO)nn3)CC1)C2`, the cytotoxicity at 10 µM is -4.28%.

In the case of `CC(C)CC(=O)NCC1CCC(C(c2ccccn2)N(C)C)CC1` (stereo unspecified), the cytotoxicity at 10 µM was 12.2%.
